Experimental findings from ChEMBL document CHEMBL4049422, “Discovery of Novel Indazole Derivatives as Orally Available β3-Adrenergic Receptor Agonists Lacking Off-Target-Based Cardiovascular Side Effects” (J Med Chem, 2017) are described below.

Structures are written as SMILES. Converted amounts (≈) assume the structure as drawn.

Data set [1] has as its target Adrenoceptor beta 3 (Callithrix jacchus) (UniProt F6XZF4). Nature of the data set: Agonist activity at beta3 adrenergic receptor in marmoset urinary bladder smooth muscle strips assessed as induction of KCl-precontracted muscle relaxation treated every 20 mins.
The target of data set [2] is T1, Beta-2 adrenergic receptor (Homo sapiens, UniProt P07550). The data set is described as follows: Intrinsic activity at recombinant human beta2 adrenergic receptor assessed as accumulation of cyclic AMP after 30 mins relative to isoproterenol.
T1 sequence (P07550 whole entry): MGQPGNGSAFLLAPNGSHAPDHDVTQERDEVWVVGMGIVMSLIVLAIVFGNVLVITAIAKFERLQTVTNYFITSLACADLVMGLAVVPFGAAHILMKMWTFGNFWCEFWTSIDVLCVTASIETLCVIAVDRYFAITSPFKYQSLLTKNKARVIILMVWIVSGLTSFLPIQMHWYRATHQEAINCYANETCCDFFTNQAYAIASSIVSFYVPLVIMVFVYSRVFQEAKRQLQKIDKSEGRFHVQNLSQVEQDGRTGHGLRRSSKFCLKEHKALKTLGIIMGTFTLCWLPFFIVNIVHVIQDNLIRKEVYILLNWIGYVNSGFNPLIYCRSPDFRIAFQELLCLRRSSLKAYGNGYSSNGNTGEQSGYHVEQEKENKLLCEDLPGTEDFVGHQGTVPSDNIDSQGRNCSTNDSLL
The target of data set [3] is T2, Alpha-1A adrenergic receptor (Homo sapiens, UniProt P35348).
T2 sequence (P35348 whole entry): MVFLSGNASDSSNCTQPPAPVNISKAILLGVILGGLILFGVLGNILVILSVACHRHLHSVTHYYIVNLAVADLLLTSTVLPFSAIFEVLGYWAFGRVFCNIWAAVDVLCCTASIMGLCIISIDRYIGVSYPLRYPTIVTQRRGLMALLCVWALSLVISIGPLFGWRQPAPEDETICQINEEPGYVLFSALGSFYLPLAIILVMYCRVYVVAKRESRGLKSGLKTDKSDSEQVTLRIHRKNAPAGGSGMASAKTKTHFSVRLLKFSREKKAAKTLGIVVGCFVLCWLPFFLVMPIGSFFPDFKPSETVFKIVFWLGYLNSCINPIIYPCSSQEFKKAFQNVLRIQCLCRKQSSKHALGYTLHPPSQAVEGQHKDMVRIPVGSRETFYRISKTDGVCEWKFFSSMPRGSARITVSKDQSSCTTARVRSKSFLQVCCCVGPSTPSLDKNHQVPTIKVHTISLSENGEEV
Nature of the data set: Agonist activity at recombinant human alpha1A adrenergic receptor expressed in HEK293 cells assessed as intercellular Ca mobilization by Fura-2AM dye-based fluorescence assay. It is filed as cell-based.

In data set [4] the test system is Rattus norvegicus. The data set is described as follows: Cardiotoxicity in Sprague-Dawley rat assessed as increase in mean blood pressure at 3 mg/kg, iv after 30 mins (reference value: 1 +/- 0.5%). It is filed as toxicity, organism-based. To be noted: in vivo, 0.5 h.
Data set [5] has as its target Beta-1 adrenergic receptor (Homo sapiens, UniProt P08588). Nature of the data set: Agonist activity at recombinant human beta1 adrenergic receptor expressed in CHO cells assessed as accumulation of cyclic AMP after 30 mins. It is filed as cell-based.
Data set [6] deals with Beta-3 adrenergic receptor (Homo sapiens, UniProt P13945). Nature of the data set: Agonist activity at recombinant human beta3 adrenergic receptor expressed in CHO cells assessed as accumulation of cyclic AMP after 30 mins. It is filed as cell-based.
Sequence of Beta-3 adrenergic receptor (P13945 whole entry): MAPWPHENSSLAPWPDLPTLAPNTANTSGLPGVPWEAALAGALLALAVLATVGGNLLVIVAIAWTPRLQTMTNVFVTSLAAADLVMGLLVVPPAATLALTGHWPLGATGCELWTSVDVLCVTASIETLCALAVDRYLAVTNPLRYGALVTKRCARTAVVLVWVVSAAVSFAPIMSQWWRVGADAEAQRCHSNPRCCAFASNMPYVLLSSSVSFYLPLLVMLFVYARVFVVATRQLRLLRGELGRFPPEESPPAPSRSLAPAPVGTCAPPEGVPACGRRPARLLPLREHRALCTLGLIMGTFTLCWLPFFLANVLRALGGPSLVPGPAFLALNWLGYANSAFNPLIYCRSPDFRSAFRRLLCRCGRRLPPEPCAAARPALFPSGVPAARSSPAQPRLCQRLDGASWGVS
The test system of data set [7] is Rattus norvegicus. The data set is described as follows: Cardiotoxicity in Sprague-Dawley rat assessed as decrease in mean blood pressure at 3 mg/kg, iv after 30 mins (reference value: 5.4 +/- 1.9%). It is filed as toxicity, organism-based. Also noted: scale not given: the % may be the effect or the level left. Conditions: in vivo, 0.5 h.
The target of a further data set is CYP3A4 (Homo sapiens, UniProt P08684). The data set is described as follows: Inhibition of CYP3A4 (unknown origin) at 10 uM relative to control. It is filed as ADME.
Sequence of CYP3A4 (P08684 whole entry): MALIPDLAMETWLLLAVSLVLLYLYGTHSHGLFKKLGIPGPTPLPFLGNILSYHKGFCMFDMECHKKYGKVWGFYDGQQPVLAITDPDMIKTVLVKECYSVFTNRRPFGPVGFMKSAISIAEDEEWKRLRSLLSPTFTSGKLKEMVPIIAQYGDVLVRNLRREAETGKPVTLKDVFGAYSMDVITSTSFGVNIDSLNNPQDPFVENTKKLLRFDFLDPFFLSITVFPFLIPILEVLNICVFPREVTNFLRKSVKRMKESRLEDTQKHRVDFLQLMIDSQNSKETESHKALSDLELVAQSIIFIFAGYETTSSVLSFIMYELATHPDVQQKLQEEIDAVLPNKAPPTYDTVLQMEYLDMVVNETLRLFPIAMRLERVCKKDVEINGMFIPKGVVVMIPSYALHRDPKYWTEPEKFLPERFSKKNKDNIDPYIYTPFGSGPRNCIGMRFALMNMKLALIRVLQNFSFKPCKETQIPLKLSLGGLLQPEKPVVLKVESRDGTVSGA
Data set [8] in a line: Solubility of the compound at pH 6.8 buffer solution after 18 hrs by HPLC analysis. It is filed as physicochemical.
Data set [9] concerns the target T3, Alpha-1D adrenergic receptor (Homo sapiens, UniProt P25100).
T3 sequence (P25100 whole entry): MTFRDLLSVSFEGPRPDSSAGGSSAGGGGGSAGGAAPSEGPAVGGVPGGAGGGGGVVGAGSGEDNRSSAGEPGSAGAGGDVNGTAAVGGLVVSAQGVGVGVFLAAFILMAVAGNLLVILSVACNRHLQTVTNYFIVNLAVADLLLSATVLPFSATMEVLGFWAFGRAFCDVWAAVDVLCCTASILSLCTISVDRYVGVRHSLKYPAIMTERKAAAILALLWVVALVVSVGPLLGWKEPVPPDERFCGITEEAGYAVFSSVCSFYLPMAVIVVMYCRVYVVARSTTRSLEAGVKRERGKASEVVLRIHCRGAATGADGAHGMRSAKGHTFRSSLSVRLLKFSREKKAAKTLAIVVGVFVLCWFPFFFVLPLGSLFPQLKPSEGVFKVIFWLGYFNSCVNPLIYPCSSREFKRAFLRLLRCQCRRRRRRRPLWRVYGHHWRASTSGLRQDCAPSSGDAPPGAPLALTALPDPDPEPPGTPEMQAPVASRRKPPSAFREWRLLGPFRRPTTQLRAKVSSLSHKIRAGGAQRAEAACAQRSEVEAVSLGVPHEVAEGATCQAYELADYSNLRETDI
Nature of the data set: Agonist activity at recombinant human alpha1D adrenergic receptor expressed in HEK293 cells after 6 hrs by NFAT-luciferase reporter gene assay. It is filed as cell-based.

The next data set is filed under the species Homo sapiens. Nature of the data set: Selectivity ratio of EC50 for recombinant human alpha1A adrenergic receptor to EC50 for recombinant human beta3 adrenergic receptor.
Data set [10] is described as follows: Intrinsic clearance in human liver microsomes at 1 uM in presence of NADPH by LC-MS/MS analysis. It is filed as ADME, microsome. To be noted: […]. The method, boiled down: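 Pooled mixed-gender human liver microsomes (0.5 mg/mL) in 100 mM potassium phosphate pH 7.4 with NADPH-regenerating mix plus UDP-GA, test compound 1 µM, 15 min at 37 °C. Acetonitrile stop, LC-MS/MS. k from the remaining fraction. CLint,u is scaled with 48.8 mg protein/g liver and 25.7 g liver/kg, and corrected by fu from equilibrium dialysis (1 µM, 0.5 mg/mL, 6 h, 37 °C).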

A short description of data set [11]: AUC in Sprague-Dawley rat at 5 mg/kg, po by LC-MS/MS analysis. It is filed as ADME, organism-based. Conditions: in vivo. The method, boiled down: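 Male Sprague-Dawley rats (n = 2 or 3) dosed orally at 5 mg/kg in saline or water (5 mL/kg). Blood taken from the subclavian vein at 0.5, 1, 2, 4, 6 and 8 h; plasma separated by centrifugation, stored at -20 °C, and drug levels measured by LC-MS/MS. Values are mean ± SD (n = 3) or the average of two experiments.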

In the next data set the target is T4, CYP1A2 (Homo sapiens, UniProt P05177).
T4 sequence (P05177 whole entry): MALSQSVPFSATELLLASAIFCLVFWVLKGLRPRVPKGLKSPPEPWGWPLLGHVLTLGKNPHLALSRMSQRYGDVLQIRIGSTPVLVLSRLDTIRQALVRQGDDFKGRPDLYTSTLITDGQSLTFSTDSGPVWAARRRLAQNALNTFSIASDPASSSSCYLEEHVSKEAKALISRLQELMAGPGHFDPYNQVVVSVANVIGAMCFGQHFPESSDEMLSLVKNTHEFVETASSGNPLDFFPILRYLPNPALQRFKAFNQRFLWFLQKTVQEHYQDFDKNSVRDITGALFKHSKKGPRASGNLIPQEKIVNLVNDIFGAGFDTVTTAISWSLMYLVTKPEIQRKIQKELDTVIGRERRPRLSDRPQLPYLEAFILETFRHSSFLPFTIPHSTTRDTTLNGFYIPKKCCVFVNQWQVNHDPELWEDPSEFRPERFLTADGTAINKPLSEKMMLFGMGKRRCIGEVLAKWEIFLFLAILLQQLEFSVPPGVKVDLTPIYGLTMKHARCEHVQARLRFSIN
Nature of the data set: Inhibition of CYP1A2 (unknown origin) at 10 uM relative to control. It is filed as ADME.

For data set [12], the target named is T1, Beta-2 adrenergic receptor. The data set is described as follows: Agonist activity at recombinant human beta2 adrenergic receptor expressed in CHO cells assessed as accumulation of cyclic AMP after 30 mins. It is filed as cell-based.
Data set [13] concerns Rattus norvegicus. The data set is described as follows: Cardiotoxicity in Sprague-Dawley rat assessed as decrease in heart beat rate at 3 mg/kg, iv after 30 mins (reference value: 4.5 +/- 0.8%). It is filed as toxicity, organism-based. On the set-up: scale not given: the % may be the effect or the level left. To be noted: in vivo, 0.5 h.

Sequence of Adrenoceptor beta 3 (Callithrix jacchus) (F6XZF4 as listed by the source): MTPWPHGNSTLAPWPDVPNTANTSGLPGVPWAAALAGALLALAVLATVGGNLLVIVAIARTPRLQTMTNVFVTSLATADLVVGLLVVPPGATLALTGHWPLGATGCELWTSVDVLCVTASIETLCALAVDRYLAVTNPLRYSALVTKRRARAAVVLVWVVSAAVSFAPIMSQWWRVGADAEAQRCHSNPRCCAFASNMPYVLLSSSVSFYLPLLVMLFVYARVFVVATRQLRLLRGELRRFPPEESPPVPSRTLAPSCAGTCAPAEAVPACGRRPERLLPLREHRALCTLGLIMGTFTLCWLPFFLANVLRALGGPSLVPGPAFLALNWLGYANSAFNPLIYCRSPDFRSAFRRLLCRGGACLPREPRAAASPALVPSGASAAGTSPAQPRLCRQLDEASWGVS
Sequence of Beta-1 adrenergic receptor (P08588 whole entry): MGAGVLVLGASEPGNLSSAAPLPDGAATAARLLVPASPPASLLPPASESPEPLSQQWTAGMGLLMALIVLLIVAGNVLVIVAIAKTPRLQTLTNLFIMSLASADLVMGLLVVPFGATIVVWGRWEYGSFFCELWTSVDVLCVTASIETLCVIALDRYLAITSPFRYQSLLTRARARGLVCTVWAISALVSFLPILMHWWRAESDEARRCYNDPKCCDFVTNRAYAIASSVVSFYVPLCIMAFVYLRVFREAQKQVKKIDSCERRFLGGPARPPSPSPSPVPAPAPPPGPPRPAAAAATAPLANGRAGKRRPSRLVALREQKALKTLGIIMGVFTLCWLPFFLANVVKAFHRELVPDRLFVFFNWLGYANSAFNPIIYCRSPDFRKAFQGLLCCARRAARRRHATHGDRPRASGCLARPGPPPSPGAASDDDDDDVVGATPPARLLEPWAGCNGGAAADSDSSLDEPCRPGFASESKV

As to `Cc1n[nH]c2cc(OCCNC[C@H](O)c3cccc(NS(=O)(=O)C4CCC4)c3)ccc12`, the Activity entry in [1] is “Dose-dependent effect”; with Rattus norvegicus [4] it was 2%; in the data set on Rattus norvegicus [7], 12.9%; in the data set on Rattus norvegicus [13], 0.9%. In addition, the Emax at 0.5 h in [2] amounted to 4%. In addition, the EC50 is above 10 µM in [3]; above 10 µM in data set [5]; 0.018 µM in [6]; above 10 µM in [9]; above 10 µM in data set [12]. Besides, the inhibition at 10 µM on CYP3A4 and against CYP1A2 was below 34% each time. For the same compound, in [8], the concentration in solution (solubility at 18 h) was 278 µM (≈ 124 µg/mL). Besides, the Ratio EC50 in the data set filed under Homo sapiens is above 556. The CLint scaled at 1 µM in [10] worked out at 57 mL/min/kg. Further, the AUC in data set [11] came out at 312 ng·h/mL.
